We go through twelve molecules from ChEMBL document CHEMBL4359855, “Targeting IRAK4 for Degradation with PROTACs” (ACS Med Chem Lett, 2019).

Data set [1] concerns the target E3 ubiquitin-protein ligase XIAP/Interleukin-1 receptor-associated kinase 4 (Homo sapiens) (UniProt Q9NWZ3+P98170). Briefly: Protac activity at IAP/IRAK4 in human PBMC assessed as induction of degradation of IRAK4 incubated for 24 hrs by Western blot analysis relative to control. In kind it is protein assay. In outline:
(§1)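 PBMCs exposed to rising compound concentrations for 24 h. IRAK4 protein read by Western blot against DMSO-treated cells. Dmax is the maximum degradation observed.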

Data set [2] concerns the target T1, Interleukin-1 receptor-associated kinase 4 (Homo sapiens, UniProt Q9NWZ3).
T1 sequence (Q9NWZ3 whole entry): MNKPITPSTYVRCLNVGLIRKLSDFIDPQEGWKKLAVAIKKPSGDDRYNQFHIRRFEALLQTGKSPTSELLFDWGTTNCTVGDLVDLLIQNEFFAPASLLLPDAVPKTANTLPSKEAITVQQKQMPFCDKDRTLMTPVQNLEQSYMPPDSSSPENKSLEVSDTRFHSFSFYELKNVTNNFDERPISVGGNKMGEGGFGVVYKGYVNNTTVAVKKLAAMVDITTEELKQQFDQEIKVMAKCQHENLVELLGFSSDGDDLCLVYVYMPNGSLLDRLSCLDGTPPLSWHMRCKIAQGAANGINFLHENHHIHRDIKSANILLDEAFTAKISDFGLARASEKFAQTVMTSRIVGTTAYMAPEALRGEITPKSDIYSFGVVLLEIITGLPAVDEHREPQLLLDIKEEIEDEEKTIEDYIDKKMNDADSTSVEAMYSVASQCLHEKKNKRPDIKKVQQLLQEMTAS
Briefly: Binding affinity to human IRK4 using myelin basic protein as substrate by [gamma-33P]-ATP assay.

Data set [3] addresses Interleukin-1 receptor-associated kinase 1 (Homo sapiens, UniProt P51617). Briefly: Binding affinity to human IRK1 using myelin basic protein as substrate by [gamma-33P]-ATP assay.
The nature of data set [4]: Chromatographic hydrophobicity index, log D of compound at pH 7.4. It counts as physicochemical. To be noted: buffer.
In data set [5] the target is T2, von Hippel-Lindau disease tumor suppressor/Interleukin-1 receptor-associated kinase 4 (Homo sapiens, UniProt Q9NWZ3+P40337). Briefly: Protac activity at VHL/IRAK4 in human PBMCs assessed as induction of degradation of IRAK4 at 0.1 to 10 uM incubated for 24 hrs by Western blot analysis. On the technique in general: Immunoblotting shows a protein as a band on a membrane.
Target sequence in this assay (P40337 whole entry, looked up, one chain of several): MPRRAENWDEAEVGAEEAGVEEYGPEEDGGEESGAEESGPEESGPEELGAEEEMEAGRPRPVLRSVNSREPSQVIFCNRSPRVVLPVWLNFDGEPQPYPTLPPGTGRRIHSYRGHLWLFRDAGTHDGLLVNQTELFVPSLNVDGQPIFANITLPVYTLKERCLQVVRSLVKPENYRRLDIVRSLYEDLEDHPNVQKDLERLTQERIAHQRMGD

The target of data set [6] is T2, von Hippel-Lindau disease tumor suppressor/Interleukin-1 receptor-associated kinase 4. Briefly: Protac activity at VHL/IRAK4 in human PBMC assessed as induction of degradation of IRAK4 at 3 uM incubated for 24 hrs by Western blot analysis relative to control. In kind it is protein assay. The essentials:
as §1
Target sequence in this assay (P40337 whole entry, looked up, one chain of several): as above

Data set [7] shares this target. Briefly: Protac activity at VHL/IRAK4 in human PBMC assessed as remaining IRAK4 level at 100 nM incubated for 24 hrs by Western blot analysis relative to control. In kind it is protein assay. The essentials: as §1
Target sequence in this assay (P40337 whole entry, looked up, one chain of several): as above
The target is the same in data set [8]. Briefly: Protac activity at VHL/IRAK4 in human PBMC assessed as remaining IRAK4 level at 300 nM incubated for 24 hrs by Western blot analysis relative to control. In kind it is protein assay. The essentials: as §1
Target sequence in this assay (P40337 whole entry, looked up, one chain of several): as above
The target is the same in data set [9]. Briefly: Protac activity at VHL/IRAK4 in human PBMC assessed as remaining IRAK4 level at 1 uM incubated for 24 hrs by Western blot analysis relative to control. It counts as protein assay. In outline:
as §1
Target sequence in this assay (P40337 whole entry, looked up, one chain of several): as above

Data set [10] has the same target. Briefly: Protac activity at VHL/IRAK4 in human PBMC assessed as remaining IRAK4 level at 10 uM incubated for 24 hrs by Western blot analysis relative to control. It counts as protein assay. The essentials:
as §1
Target sequence in this assay (P40337 whole entry, looked up, one chain of several): as above

Data set [11] shares this target. Briefly: Protac activity at VHL/IRAK4 in human PBMC assessed as induction of degradation of IRAK4 incubated for 24 hrs by Western blot analysis. It counts as protein assay. The essentials: as §1
Target sequence in this assay (P40337 whole entry, one chain of several): as the sequence (P40337 whole entry, looked up, one chain of several) above
Data set [12] can be described thus: Solubility of compound. In kind it is physicochemical.
Data set [13] addresses T2, von Hippel-Lindau disease tumor suppressor/Interleukin-1 receptor-associated kinase 4. Briefly: Protac activity at VHL/IRAK4 in human epoxomicin PBMC assessed as increase in p21 accumulation at 0.01 to 10 uM incubated for 22 hrs by Western blot analysis. In kind it is protein assay. The essentials:
(§2)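 PBMCs pretreated 2 h with 10 μM epoxomicin, then given compound for a further 22 h. IRAK4 and p21 (proteasome-inhibition marker) read by Western blot against DMSO-treated cells.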

For data set [14], the target named is T3, von Hippel-Lindau disease tumor suppressor/Interleukin-1 receptor-associated kinase 4 (Homo sapiens, UniProt P40337+Q9NWZ3). Briefly: Protac activity at VHL/IRAK4 in human PBMC assessed as reduction in R848-stimulated IL-1beta level preincubated for 18 hrs followed by R848-stimulation and measured after 8 hrs by MSD assay. In kind it is protein assay. In outline:
(§3)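 PBMCs pretreated 18 h with compound, then stimulated 8 h with R848 (2.5 μg/mL). Secreted cytokines measured by MSD electrochemiluminescence.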

The target in data set [15] is T3, von Hippel-Lindau disease tumor suppressor/Interleukin-1 receptor-associated kinase 4. Briefly: Protac activity at VHL/IRAK4 in human PBMC assessed as reduction in R848-stimulated IFNgamma preincubated for 18 hrs followed by R848 stimulation and measured after 8 hrs by MSD assay. In kind it is protein assay. In outline:
as §3

Data set [16] has the same target. Briefly: Protac activity at VHL/IRAK4 in human PBMC assessed as reduction in R848-stimulated IL-6 level preincubated for 18 hrs followed by R848 stimulation and measured after 8 hrs by MSD assay. It counts as protein assay. The essentials: as §3
Data set [17] has the same target. Briefly: Protac activity at VHL/IRAK4 in human PBMC assessed as reduction in R848-stimulated IL-8 level preincubated for 18 hrs followed by R848 stimulation and measured after 8 hrs by MSD assay. In kind it is protein assay. In outline: as §3
Data set [18] shares this target. Briefly: Protac activity at VHL/IRAK4 in human PBMC assessed as reduction in R848-stimulated IL-10 level preincubated for 18 hrs followed by R848 stimulation and measured after 8 hrs by MSD assay. It counts as protein assay. The essentials:
as §3

Data set [19] shares this target. Briefly: Protac activity at VHL/IRAK4 in human PBMC assessed as reduction in R848-stimulated TNFalpha level preincubated for 18 hrs followed by R848 stimulation and measured after 8 hrs by MSD assay. In kind it is protein assay. In outline:
as §3

For data set [20], the target named is T2, von Hippel-Lindau disease tumor suppressor/Interleukin-1 receptor-associated kinase 4. Briefly: Protac activity at VHL/IRAK4 in human dermal fibroblast assessed as induction of degradation of IRAK4 incubated for 24 hrs by Western blot analysis. It counts as protein assay. In outline: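 Human dermal fibroblasts treated with compound for 24 h. IRAK4 protein measured by Western blot and DC50 derived.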
Target sequence in this assay (P40337 whole entry, one chain of several): as the sequence (P40337 whole entry, looked up, one chain of several) above

Data set [21] has the same target. Briefly: Protac activity at VHL/IRAK4 in human dermal fibroblast assessed as reduction in IL-1beta stimulated IL-6 level at 300 nM incubated for 18 hrs followed by IL-1beta stimulation further incubated for 8 hrs by MSD assay. In kind it is protein assay. The essentials: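 Human dermal fibroblasts pretreated 18 h with 300 nM compound, then stimulated 8 h with IL-1β (10 ng/mL). Secreted IL-6 measured. n = 4, mean ± SE.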

Data set [22] shares this target. Briefly: Protac activity at VHL/IRAK4 in human epoxomicin pretreated PBMC assessed as induction of degradation of IRAK4 at 0.01 to 10 uM incubated for 22 hrs by Western blot analysis. It counts as protein assay. The essentials:
as §2

For data set [23], the target named is Protein cereblon/Interleukin-1 receptor-associated kinase 4 (Homo sapiens) (UniProt Q9NWZ3+Q96SW2). Briefly: Protac activity at CRBN/IRAK4 in human PBMC assessed as induction of degradation of IRAK4 incubated for 24 hrs by Western blot analysis relative to control. It counts as protein assay. The essentials: as §1
Data set [24] addresses T2, von Hippel-Lindau disease tumor suppressor/Interleukin-1 receptor-associated kinase 4. Briefly: Protac activity at VHL/IRAK4 in human PBMC assessed as induction of degradation of IRAK4 incubated for 24 hrs by Western blot analysis relative to control. In kind it is protein assay. In outline: as §1

≈ marks a conversion by molar mass, not a printed value. Calls of active or inactive are those of the source. The rule behind the calls is not given here. Some results are limits rather than exact numbers.

T3 sequence (P40337 whole entry, one chain of several): as the sequence (P40337 whole entry, looked up, one chain of several) above
Chain of Interleukin-1 receptor-associated kinase 1 (P51617 whole entry): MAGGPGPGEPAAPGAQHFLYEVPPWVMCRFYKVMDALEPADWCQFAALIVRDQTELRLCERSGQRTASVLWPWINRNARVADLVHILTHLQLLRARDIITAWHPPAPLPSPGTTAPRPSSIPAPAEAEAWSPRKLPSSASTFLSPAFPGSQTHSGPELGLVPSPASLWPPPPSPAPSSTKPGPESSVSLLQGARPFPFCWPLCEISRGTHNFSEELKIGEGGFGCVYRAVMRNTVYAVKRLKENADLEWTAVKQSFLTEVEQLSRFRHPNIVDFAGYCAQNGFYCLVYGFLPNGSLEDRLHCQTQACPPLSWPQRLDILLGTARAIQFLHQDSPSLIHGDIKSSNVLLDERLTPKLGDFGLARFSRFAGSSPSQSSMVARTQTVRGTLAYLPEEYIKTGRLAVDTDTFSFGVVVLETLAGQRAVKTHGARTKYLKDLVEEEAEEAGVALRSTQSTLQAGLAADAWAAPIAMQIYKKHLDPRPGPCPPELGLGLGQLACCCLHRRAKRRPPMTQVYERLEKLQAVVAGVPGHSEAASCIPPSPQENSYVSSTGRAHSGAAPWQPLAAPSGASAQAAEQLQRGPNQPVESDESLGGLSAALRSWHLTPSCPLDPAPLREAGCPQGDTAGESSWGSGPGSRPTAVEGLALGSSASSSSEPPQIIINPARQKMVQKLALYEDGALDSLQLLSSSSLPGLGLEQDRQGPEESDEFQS
Chain of Protein cereblon/Interleukin-1 receptor-associated kinase 4 (Homo sapiens) (Q96SW2 whole entry, looked up, one chain of several): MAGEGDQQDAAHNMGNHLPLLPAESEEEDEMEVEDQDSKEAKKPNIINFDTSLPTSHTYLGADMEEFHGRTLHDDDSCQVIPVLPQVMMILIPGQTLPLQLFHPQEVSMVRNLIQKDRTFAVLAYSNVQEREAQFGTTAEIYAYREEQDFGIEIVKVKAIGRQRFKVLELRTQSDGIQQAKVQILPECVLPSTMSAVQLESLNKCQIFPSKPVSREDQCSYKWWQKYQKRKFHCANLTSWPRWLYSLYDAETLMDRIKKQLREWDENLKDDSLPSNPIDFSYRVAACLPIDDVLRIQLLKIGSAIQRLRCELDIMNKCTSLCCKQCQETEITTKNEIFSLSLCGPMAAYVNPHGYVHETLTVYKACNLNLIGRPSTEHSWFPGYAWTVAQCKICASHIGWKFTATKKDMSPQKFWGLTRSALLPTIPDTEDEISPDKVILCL
Chain of E3 ubiquitin-protein ligase XIAP/Interleukin-1 receptor-associated kinase 4 (Homo sapiens) (P98170 whole entry, looked up, one chain of several): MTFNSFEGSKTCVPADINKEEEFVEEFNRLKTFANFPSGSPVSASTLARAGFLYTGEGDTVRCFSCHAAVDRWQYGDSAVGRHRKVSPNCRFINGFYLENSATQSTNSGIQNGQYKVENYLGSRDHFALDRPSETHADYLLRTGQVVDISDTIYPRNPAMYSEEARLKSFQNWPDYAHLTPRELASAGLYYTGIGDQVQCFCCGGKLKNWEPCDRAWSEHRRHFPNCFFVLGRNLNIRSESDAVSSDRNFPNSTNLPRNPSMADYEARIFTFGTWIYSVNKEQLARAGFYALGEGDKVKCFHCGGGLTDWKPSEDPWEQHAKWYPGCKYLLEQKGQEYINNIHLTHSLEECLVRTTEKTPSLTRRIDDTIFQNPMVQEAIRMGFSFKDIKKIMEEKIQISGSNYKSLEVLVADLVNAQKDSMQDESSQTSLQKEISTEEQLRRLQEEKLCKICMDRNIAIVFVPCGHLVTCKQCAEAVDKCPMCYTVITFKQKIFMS

Take `CN[C@@H](C)C(=O)N[C@H](C(=O)N1C[C@@H](NC(=O)CCCCCCCCCCC#Cc2cnc(OC[C@@H]3CCC(=O)N3)c3cc(OC)c(C(N)=O)cc23)C[C@H]1C(=O)N[C@@H]1CCCc2ccccc21)C1CCCCC1`: in data set [1], the maximal effect (Emax) is 0%. Besides, the half-maximal inhibitory concentration (IC50) in [2] worked out at 21 nM; in [3], 6940 nM. Moreover, in data set [4], the “Chromatographic log D at pH 7.4 (ChromLogD)” value (“Chromatographic log D” for short) amounted to 6.56. In data set [5], the outcome was inactive.

Consider `COc1cc2c(OC[C@@H]3CCC(=O)N3)ncc(C#CCCCCCCCCCCC(=O)N[C@H](C(=O)N3C[C@H](O)C[C@H]3C(=O)NCc3ccc(-c4scnc4C)cc3)C(C)(C)C)c2cc1C(N)=O`, for which the Emax in [6] amounted to 50%. Also, the 50% inhibitory concentration (IC50) in [2] is 0.099 nM; in data set [3], greater than 10000 nM. Also, the “Chromatographic log D” value in data set [4] is 5.82. The Activity was found to be 101% in data set [7], 80% in [8], 81% in data set [9] and 65% in data set [10].

Turning to `CN[C@@H](C)C(=O)N[C@H](C(=O)N1C[C@@H](NC(=O)CCOCCOCCOCC#Cc2cnc(OC[C@@H]3CCC(=O)N3)c3cc(OC)c(C(N)=O)cc23)C[C@H]1C(=O)N[C@@H]1CCCc2ccccc21)C1CCCCC1`, in [1], the Emax was found to be 0%. The IC50 in data set [2] is 0.022 nM; in data set [3], greater than 10000 nM. Moreover, the “Chromatographic log D” value in [4] stood at 3.79. In data set [5], the result was inactive.

Regarding `CC[C@@H]1[C@H](F)C(=O)N[C@@H]1COc1ncc(C#CCN2CCC3(CC2)CCN(c2ncc(C(=O)N[C@H](C(=O)N4C[C@H](O)C[C@H]4C(=O)NCc4ccc(-c5scnc5C)cc4)C(C)(C)C)cn2)CC3)c2cc(C(N)=O)c(OC)cc12`, the values for the DC50 in data set [11] and in data set [20] were 151 nM and 36 nM, respectively. The same molecule registered a solubility in data set [12] of 5 µM (≈ 5.43 µg/mL). Further, the result in data set [13] was Active. The IC50 was 39.8 nM in data set [14]; 31.6 nM in data set [15]; 63.1 nM in [16]; 79.4 nM in data set [17]; 316 nM in data set [18]; 50.1 nM in [19]. For the same molecule, the outcome in data set [21] and in [22] was inactive. Also, in data set [4], the “Chromatographic log D” value was 4.97.

As for `COc1cc2c(OC[C@@H]3CCC(=O)N3)ncc(C#CCOCCOCCOCCOc3cccc4c3C(=O)N(C3CCC(=O)NC3=O)C4=O)c2cc1C(N)=O` (some centres not stated), the Emax in data set [23] turned out to be 0%. Also, the result in data set [5] was inactive.

`COc1cc2c(OC[C@@H]3CCC(=O)N3)ncc(C#CCCCC(=O)N[C@H](C(=O)N3C[C@H](O)C[C@H]3C(=O)NCc3ccc(-c4scnc4C)cc3)C(C)(C)C)c2cc1C(N)=O`: in data set [5], the outcome was inactive.

Consider `COc1cc2c(OC[C@@H]3CCC(=O)N3)ncc(Br)c2cc1C(N)=O`, for which the IC50 was 2.1 nM in data set [2] and greater than 10000 nM in data set [3]. The “Chromatographic log D” value in data set [4] was 2.1.

On to `COc1cc2c(OC[C@@H]3CCC(=O)N3)ncc(C#CCCCCCCCCCCOc3cccc4c3C(=O)N(C3CCC(=O)NC3=O)C4=O)c2cc1C(N)=O` (some centres not stated), for which, in data set [23], the Emax stood at 0%. Also, the half-maximal inhibitory concentration (IC50) in data set [2] is 2.5 nM; in data set [3], greater than 10000 nM. The “Chromatographic log D” value in data set [4] is 6.01. For the same molecule, the result in data set [5] was inactive.

As to `COc1cc2c(OC[C@@H]3CCC(=O)N3)ncc(C#CCOCCOCCOCCC(=O)N[C@H](C(=O)N3C[C@H](O)C[C@H]3C(=O)NCc3ccc(-c4scnc4C)cc3)C(C)(C)C)c2cc1C(N)=O`, the Emax in data set [24] is 0%. Also, the IC50 in data set [2] is 0.29 nM; in [3] it was greater than 10000 nM. Also, in [4], the “Chromatographic log D” value worked out at 3.18. For the same molecule, the result in [5] was inactive.

For `COc1cc2c(OC[C@@H]3CCC(=O)N3)ncc(C#CCCC(=O)N[C@H](C(=O)N3C[C@H](O)C[C@H]3C(=O)NCc3ccc(-c4scnc4C)cc3)C(C)(C)C)c2cc1C(N)=O`, in data set [5], the outcome was inactive.

For the molecule `CC[C@@H]1[C@H](F)C(=O)N[C@@H]1COc1nccc2cc(C(N)=O)c(OC)cc12`, the result in data set [21] was inactive.

Take `CC[C@@H]1[C@H](F)C(=O)N[C@@H]1COc1ncc(C#CCCCCCCCCCCC(=O)N[C@H](C(=O)N2CC(O)CC2C(=O)NCc2ccc(-c3scnc3C)cc2)C(C)(C)C)c2cc(C(N)=O)c(OC)cc12` (single isomer, unassigned): the DC50 in data set [11] was determined as 259 nM. The molecule also came in with a solubility in data set [12] of less than 1 µM. In addition, the “Chromatographic log D” value in data set [4] was 6.44.

In general, Emax refers to the greatest response seen or fitted, relative to the assay's reference. By IC50 is commonly meant the concentration needed to halve the response being measured. The DC50 is the midpoint of the concentration-degradation curve. By solubility is commonly meant the concentration that dissolves in the medium under given conditions.
